One assay concerns Kluyveromyces marxianus. Nature of the assay: Antifungal activity against Candida pseudotropicalis. Type of assay: functional. Summed up:
(§1)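 Agar dilution MIC. Twofold serial drug dilutions in yeast nitrogen base medium with 1% dextrose, 0.15% asparagine and 1.5% agar. Agar surfaces inoculated using a Steers multiple inocula replicator, then incubated at 35 °C for 24-48 h. MIC was recorded as the lowest concentration inhibiting visible growth. Amphotericin B, miconazole and nystatin served as controls.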

The subject of assay [1] is Candida albicans. Nature of the assay: Antifungal activity against Candida albicans. Type of assay: functional. Summed up: as §1
Another assay concerns Diutina rugosa. The experiment in a line: Antifungal activity against Candida rugosa. Type of assay: functional. Summed up:
as §1

The test system of assay [2] is Aspergillus niger. The experiment in a line: Antifungal activity against Aspergillus niger. Type of assay: functional. Summed up: as §1
Another assay deals with Mucor fragilis. The experiment in a line: Antifungal activity against Mucor fragilis. Type of assay: functional. Summed up: as §1
In a further assay the test system is Candida tropicalis. Nature of the assay: Antifungal activity against Candida tropicalis. Type of assay: functional. Summed up:
as §1

For assay [3], the system named is Candida albicans. Nature of the assay: Antifungal activity against Candida stellatoidea. Type of assay: functional. Summed up:
as §1

In assay [4] the test system is Aspergillus niger. The experiment in a line: Antifungal activity against Aspergillus niger; Range is 32-64. Type of assay: functional. Summed up: as §1
Assay [5] has as its system Aspergillus niger. Nature of the assay: Antifungal activity against Aspergillus niger; Range is 64-128. Type of assay: functional. Summed up: as §1
For assay [6], the system named is Trichophyton rubrum. Nature of the assay: Antifungal activity against Trichophyton rubrum. Type of assay: functional. Summed up: as §1
Assay [7] has as its system Trichophyton benhamiae. The experiment in a line: Antifungal activity against Trichophyton mentagrophytes. Type of assay: functional, trychophyton mentagrophytes. Summed up:
as §1

Assay [8] concerns Trichophyton rubrum. The experiment in a line: Antifungal activity against Trichophyton rubrum; Range is 2-4. Type of assay: functional. Summed up: as §1
The test system of a further assay is Candida parapsilosis. Nature of the assay: Antifungal activity against Candida parapsilosis. Type of assay: functional. The settings on record: Lodderomyces parapsilosis. Summed up:
as §1

For assay [9], the system named is Aspergillus niger. The experiment in a line: Antifungal activity against Aspergillus niger; Range is 16-32. Type of assay: functional. Summed up:
as §1

Assay [10] has as its system Candida albicans. The experiment in a line: Antifungal activity against Candida albicans; Range is 8-16. Type of assay: functional. Summed up:
as §1

For assay [11], the system named is Trichophyton rubrum. Nature of the assay: Antifungal activity against Trichophyton rubrum; Range is 4-8. Type of assay: functional. Summed up:
as §1

The test system of assay [12] is Trichophyton rubrum. The experiment in a line: Antifungal activity against Trichophyton rubrum; Range is 8-32. Type of assay: functional.
The subject of assay [13] is Trichophyton benhamiae. The experiment in a line: Antifungal activity against Trichophyton mentagrophytes; Range is 32-64. Type of assay: functional, trychophyton mentagrophytes. Summed up: as §1

For 14 compounds, MIC results are on record in ChEMBL document CHEMBL1124369, “Pyrido[3,4-e]-1,2,4-triazines and related heterocycles as potential antifungal agents” (1989).

Each structure is given as a SMILES string. Converted amounts (≈) assume the structure as drawn.

On to `CCCCCCCCCCCCCCCCCc1nnc2ccncc2n1`, for which the minimum inhibitory concentration (MIC) – broadly, the smallest concentration in the dilution series that meets the test's criterion for growth inhibition – was 128 µg/mL (≈ 345 µM) against Kluyveromyces marxianus; 128 µg/mL (≈ 345 µM) with Candida albicans [1]; greater than 128 µg/mL in the assay with Diutina rugosa; 128 µg/mL (≈ 345 µM) against Aspergillus niger [2]; 128 µg/mL (≈ 345 µM) against Mucor fragilis; 128 µg/mL (≈ 345 µM) in the assay on Candida tropicalis. This compound also registered an MIC in the assay on Candida albicans [3] greater than 128 µg/mL.

Take `c1cnc(-c2nnc3ccncc3n2)cn1`: the minimal inhibitory concentration (MIC) is 32 µg/mL (≈ 152 µM) in the assay on Aspergillus niger [4]; 32 µg/mL (≈ 152 µM) with Kluyveromyces marxianus; 64 µg/mL (≈ 304 µM) against Candida albicans [1]; 64 µg/mL (≈ 304 µM) against Diutina rugosa; 64 µg/mL (≈ 304 µM) in the assay on Mucor fragilis; 64 µg/mL (≈ 304 µM) with Candida tropicalis. The lowest concentration to inhibit growth against Candida albicans [3] (MIC) was 64 µg/mL (≈ 304 µM).

With `c1cc2nnc(C3CC3)nc2cn1`, the minimal inhibitory concentration (MIC) in the assay with Kluyveromyces marxianus turned out to be 16 µg/mL (≈ 92.9 µM); against Candida albicans [1], 16 µg/mL (≈ 92.9 µM); in the assay with Diutina rugosa, 64 µg/mL (≈ 372 µM); in the assay on Aspergillus niger [2], 32 µg/mL (≈ 186 µM); with Mucor fragilis, 16 µg/mL (≈ 92.9 µM); in the assay with Candida tropicalis, 32 µg/mL (≈ 186 µM). Further, the lowest concentration to inhibit growth in the assay on Candida albicans [3] (MIC) was 64 µg/mL (≈ 372 µM).

With `CN(C)/C=C/c1nnc2ccncc2n1`, the MIC is 128 µg/mL (≈ 636 µM) in the assay on Kluyveromyces marxianus; 64 µg/mL (≈ 318 µM) against Aspergillus niger [5]; 64 µg/mL (≈ 318 µM) against Candida albicans [1]; 16 µg/mL (≈ 79.5 µM) against Diutina rugosa; 64 µg/mL (≈ 318 µM) with Mucor fragilis; 128 µg/mL (≈ 636 µM) in the assay with Candida tropicalis. In the assay with Candida albicans [3], this compound returned a minimum inhibitory concentration (MIC) of 16 µg/mL (≈ 79.5 µM).

For the compound `CC(C)(C)c1ccc(-c2nnc3ccncc3n2)cc1`, the minimum inhibitory concentration (MIC) is 128 µg/mL (≈ 484 µM) in the assay on Kluyveromyces marxianus; 128 µg/mL (≈ 484 µM) against Candida albicans [1]; greater than 128 µg/mL with Diutina rugosa; 128 µg/mL (≈ 484 µM) in the assay on Aspergillus niger [2]; 128 µg/mL (≈ 484 µM) against Mucor fragilis; 128 µg/mL (≈ 484 µM) against Candida tropicalis. Besides, the MIC in the assay with Candida albicans [3] is greater than 128 µg/mL.

As to `Cc1nc(C)c2nc(-c3ccncc3)nnc2c1N`, the MIC was 128 µg/mL (≈ 507 µM) against Kluyveromyces marxianus; 64 µg/mL (≈ 254 µM) in the assay on Aspergillus niger [5]; 128 µg/mL (≈ 507 µM) with Candida albicans [1]; 16 µg/mL (≈ 63.4 µM) against Trichophyton rubrum [6]; greater than 128 µg/mL in the assay on Diutina rugosa; 32 µg/mL (≈ 127 µM) against Trichophyton benhamiae [7]. For the same compound, the MIC with Mucor fragilis is 64 µg/mL (≈ 254 µM); against Candida tropicalis, 128 µg/mL (≈ 507 µM); against Candida albicans [3] it was greater than 128 µg/mL.

As for `c1ccc(-c2nnc3ccccc3n2)cc1`, the MIC in the assay with Kluyveromyces marxianus came to 128 µg/mL (≈ 618 µM); in the assay on Candida albicans [1], 64 µg/mL (≈ 309 µM); with Trichophyton rubrum [6], 64 µg/mL (≈ 309 µM); against Diutina rugosa, 128 µg/mL (≈ 618 µM); with Aspergillus niger [2] it was 128 µg/mL (≈ 618 µM); in the assay with Candida tropicalis, 128 µg/mL (≈ 618 µM). Also, in the assay on Candida albicans [3], the MIC is 128 µg/mL (≈ 618 µM).

Turning to `Fc1ccccc1-c1nnc2ccncc2n1`, the MIC with Kluyveromyces marxianus came to 32 µg/mL (≈ 141 µM); in the assay on Trichophyton rubrum [8] it was 2 µg/mL (≈ 8.84 µM); with Candida albicans [1], 32 µg/mL (≈ 141 µM); in the assay with Diutina rugosa, 16 µg/mL (≈ 70.7 µM); in the assay on Trichophyton benhamiae [7], 8 µg/mL (≈ 35.4 µM); in the assay with Aspergillus niger [2], 16 µg/mL (≈ 70.7 µM). In addition, the MIC in the assay with Mucor fragilis was determined as 64 µg/mL (≈ 283 µM); in the assay with Candida parapsilosis it was 32 µg/mL (≈ 141 µM); against Candida tropicalis it was 32 µg/mL (≈ 141 µM); in the assay on Candida albicans [3], 32 µg/mL (≈ 141 µM).

With `c1ccc2nc(-c3nnc4ccncc4n3)cnc2c1`, the MIC stood at 8 µg/mL (≈ 30.7 µM) with Kluyveromyces marxianus; 8 µg/mL (≈ 30.7 µM) against Candida albicans [1]; 32 µg/mL (≈ 123 µM) against Diutina rugosa; 32 µg/mL (≈ 123 µM) against Aspergillus niger [2]; 32 µg/mL (≈ 123 µM) in the assay on Mucor fragilis; 8 µg/mL (≈ 30.7 µM) in the assay with Candida tropicalis. Further, the MIC against Candida albicans [3] was 32 µg/mL (≈ 123 µM).

`c1cc2nnc(C3CCC3)nc2cn1`: the MIC in the assay with Aspergillus niger [9] amounted to 16 µg/mL (≈ 85.9 µM); in the assay on Kluyveromyces marxianus it was 16 µg/mL (≈ 85.9 µM); in the assay with Candida albicans [10], 8 µg/mL (≈ 43 µM); in the assay on Diutina rugosa it was 32 µg/mL (≈ 172 µM); in the assay with Mucor fragilis, 16 µg/mL (≈ 85.9 µM); in the assay with Candida tropicalis, 32 µg/mL (≈ 172 µM). Also, in the assay with Candida albicans [3], it took 32 µg/mL (≈ 172 µM) to inhibit growth (MIC).

Turning to `Cc1nnc2ccncc2n1`, the MIC was 16 µg/mL (≈ 109 µM) against Aspergillus niger [9]; 8 µg/mL (≈ 54.7 µM) in the assay with Kluyveromyces marxianus; 4 µg/mL (≈ 27.4 µM) in the assay with Trichophyton rubrum [11]; 8 µg/mL (≈ 54.7 µM) in the assay on Candida albicans [10]; 16 µg/mL (≈ 109 µM) with Diutina rugosa; 16 µg/mL (≈ 109 µM) in the assay with Trichophyton benhamiae [7]. In addition, the minimum inhibitory concentration (MIC) was determined as 16 µg/mL (≈ 109 µM) in the assay on Mucor fragilis, 16 µg/mL (≈ 109 µM) with Candida parapsilosis, 8 µg/mL (≈ 54.7 µM) in the assay on Candida tropicalis and 32 µg/mL (≈ 219 µM) against Candida albicans [3].

Take `CC1N=Nc2ncccc2N1` (stereo unspecified): the MIC in the assay on Aspergillus niger [4] worked out at 32 µg/mL (≈ 216 µM); in the assay on Kluyveromyces marxianus, 64 µg/mL (≈ 432 µM); in the assay with Trichophyton rubrum [12] it was 8 µg/mL (≈ 54 µM); in the assay with Candida albicans [1], 64 µg/mL (≈ 432 µM); in the assay on Trichophyton benhamiae [13], 32 µg/mL (≈ 216 µM); in the assay with Candida parapsilosis, 64 µg/mL (≈ 432 µM). 64 µg/mL (≈ 432 µM) was the least that counted as inhibitory against Candida tropicalis (MIC).

With `c1ccc2cc(-c3nnc4ccncc4n3)ccc2c1`, the MIC with Kluyveromyces marxianus is 128 µg/mL (≈ 496 µM); with Candida albicans [1], 128 µg/mL (≈ 496 µM); with Diutina rugosa, greater than 128 µg/mL; in the assay with Aspergillus niger [2] it was 128 µg/mL (≈ 496 µM); against Mucor fragilis, 128 µg/mL (≈ 496 µM); against Candida tropicalis, 128 µg/mL (≈ 496 µM). In addition, the MIC with Candida albicans [3] is greater than 128 µg/mL.

`CCOc1ccc(-c2nnc3ccncc3n2)cc1`: the MIC in the assay with Kluyveromyces marxianus was 64 µg/mL (≈ 254 µM); in the assay on Aspergillus niger [5], 64 µg/mL (≈ 254 µM); against Candida albicans [1], 64 µg/mL (≈ 254 µM); with Diutina rugosa it was greater than 128 µg/mL; in the assay with Mucor fragilis, 128 µg/mL (≈ 507 µM); with Candida tropicalis, 64 µg/mL (≈ 254 µM). The minimal inhibitory concentration (MIC) in the assay on Candida albicans [3] was greater than 128 µg/mL.
